Measured values pooled from the literature.
Protocols differ between the studies behind these lines.
ALK: ALK tyrosine kinase receptor (ALK, Homo sapiens, UniProt Q9UM73)
ALK L1196M: ALK tyrosine kinase receptor (ALK, Homo sapiens, UniProt Q9UM73, L1196M)

Cc1ccc(NC(=O)c2ccnc(C(F)(F)F)c2)cc1-c1cc(OCCO)nc(N2CCOCC2)c1
remaining binding (ALK; binding; 1 µM): 89%

CC#CC(=O)N1CCC[C@H]1c1nc(-c2ccc(C(=O)Nc3ccccn3)cc2)c2c(N)nccn12
inhibition (ALK L1196M; enzyme activity; inhibitor; 1 µM): 11%

CNC(=O)c1ccccc1Nc1nc(Nc2ccc(CO)nc2)ncc1Cl
remaining activity (ALK; enzyme activity; inhibitor; radiometric; 1 µM): 2.92%

C=CC(=O)N1CCC([C@@H]2CCNc3c(C(N)=O)c(-c4ccc(Oc5ccccc5)cc4)nn32)CC1
inhibition (ALK; cell-free assay; 1 µM): 5%

C#Cc1cnc(Nc2ccnc(CO)c2)nc1Nc1ccccc1S(C)(=O)=NC#N (centres unmarked)
remaining activity (ALK; enzyme activity; inhibitor; radiometric; 1 µM): 27.6%

CCCCC(=O)Nc1ccc(-c2ccc3ncn(CCC)c(=O)c3c2)cn1
remaining binding (ALK L1196M; binding; competition with immobilised ligand; 0.5 µM): 100%

CO[C@@H]1[C@H](N(C)C(=O)c2ccccc2)C[C@H]2O[C@]1(C)n1c3ccccc3c3c4c(c5c6ccccc6n2c5c31)C(=O)NC4
inhibition (ALK L1196M; enzyme activity; inhibitor; 1 µM): 42%

CN1CCN(C(=O)c2ccc(NC(=O)Nc3ccc(N(C)c4ccnc(Nc5ccc(CS(C)(=O)=O)cc5)n4)cc3)cc2)CC1
remaining binding (ALK L1196M; binding; 1 µM): 83%

C#Cc1cnc(Nc2ccc(CO)cc2)nc1Nc1ccccc1C(=O)NC
remaining activity (ALK; enzyme activity; inhibitor; radiometric; 1 µM): 2.4%

COc1ccc2[nH]c3c4[nH]c5ccc(OC)cc5c4c4c(c3c2c1)C(=O)NC4=O
remaining binding (ALK L1196M; binding; 1 µM): 70%

C1=C/COCc2cc(ccc2OCCN2CCCC2)Nc2nccc(n2)-c2cccc(c2)COC/1
remaining binding (ALK tyrosine kinase receptor (ALK, Homo sapiens, UniProt Q9UM73, C1156Y); binding; 0.1 µM): 97%

CS(=O)(=NC#N)c1ccccc1Nc1nc(Nc2ccnc(CO)c2)ncc1Cl (centres unmarked)
remaining activity (ALK; enzyme activity; inhibitor; radiometric; 1 µM): 36.7%

N#Cc1ccc(NC(=O)Nc2ccccc2)cc1
remaining binding (ALK; cell-free assay; competition with immobilised ligand; 25 µM): 76%

COc1ccc2oc(-c3ccc4nc(N)oc4c3)c/c(=N\c3ccccc3NC(=O)CCN)c2c1
remaining binding (ALK; binding; 1 µM): 106%
